The text below walks through data of ChEMBL document CHEMBL4834403, “Design and Synthesis of Novel Epigenetic Inhibitors Targeting Histone Deacetylases, DNA Methyltransferase 1, and Lysine Methyltransferase G9a with In Vivo Efficacy in Multiple Myeloma” (J Med Chem, 2021).

Molecules are shown by their SMILES.

Data set [1] addresses T1, Histone-lysine N-methyltransferase EHMT2 (Homo sapiens, UniProt Q96KQ7).
T1 sequence (Q96KQ7 whole entry): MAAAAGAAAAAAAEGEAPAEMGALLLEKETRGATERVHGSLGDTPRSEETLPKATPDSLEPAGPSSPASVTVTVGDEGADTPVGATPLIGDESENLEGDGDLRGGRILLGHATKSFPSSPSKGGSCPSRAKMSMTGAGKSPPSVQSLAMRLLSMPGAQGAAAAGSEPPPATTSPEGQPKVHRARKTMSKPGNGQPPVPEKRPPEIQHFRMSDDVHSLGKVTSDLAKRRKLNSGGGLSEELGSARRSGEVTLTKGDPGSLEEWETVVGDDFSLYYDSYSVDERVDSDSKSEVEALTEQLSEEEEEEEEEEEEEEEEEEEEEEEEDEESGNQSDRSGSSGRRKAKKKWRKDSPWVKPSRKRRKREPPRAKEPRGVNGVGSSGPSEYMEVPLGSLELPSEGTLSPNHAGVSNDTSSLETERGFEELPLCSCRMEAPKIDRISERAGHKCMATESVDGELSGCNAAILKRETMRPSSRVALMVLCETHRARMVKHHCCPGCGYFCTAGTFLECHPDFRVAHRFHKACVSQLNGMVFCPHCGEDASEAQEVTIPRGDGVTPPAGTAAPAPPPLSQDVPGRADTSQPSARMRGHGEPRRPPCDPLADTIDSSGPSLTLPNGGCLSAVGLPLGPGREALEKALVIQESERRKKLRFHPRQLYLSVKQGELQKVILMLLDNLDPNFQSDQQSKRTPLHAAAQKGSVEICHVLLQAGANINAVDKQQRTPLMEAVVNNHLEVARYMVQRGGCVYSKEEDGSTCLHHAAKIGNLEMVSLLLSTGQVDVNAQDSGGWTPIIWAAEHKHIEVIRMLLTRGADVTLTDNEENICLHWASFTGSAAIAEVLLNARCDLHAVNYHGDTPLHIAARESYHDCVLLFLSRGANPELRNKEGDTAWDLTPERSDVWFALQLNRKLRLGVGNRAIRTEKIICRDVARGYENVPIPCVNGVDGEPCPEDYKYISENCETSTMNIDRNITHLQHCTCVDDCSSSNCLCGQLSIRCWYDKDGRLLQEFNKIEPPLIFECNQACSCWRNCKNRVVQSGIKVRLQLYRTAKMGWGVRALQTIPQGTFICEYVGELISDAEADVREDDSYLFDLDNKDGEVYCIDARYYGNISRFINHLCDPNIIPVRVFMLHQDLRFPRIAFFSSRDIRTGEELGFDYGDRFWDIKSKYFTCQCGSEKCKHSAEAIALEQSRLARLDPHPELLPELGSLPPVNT
Kind of data set: Inhibition of human G9a enzyme using histone monomethyl-H3K9 peptide as substrate incubated for 1 hr in presence of SAM by TR-FRET assay. A general note: TR-FRET usually uses a lanthanide donor and a delayed reading to cut background.

The target of data set [2] is T2, Protein deacetylase HDAC6 (Homo sapiens, UniProt Q9UBN7).
T2 sequence (Q9UBN7 whole entry): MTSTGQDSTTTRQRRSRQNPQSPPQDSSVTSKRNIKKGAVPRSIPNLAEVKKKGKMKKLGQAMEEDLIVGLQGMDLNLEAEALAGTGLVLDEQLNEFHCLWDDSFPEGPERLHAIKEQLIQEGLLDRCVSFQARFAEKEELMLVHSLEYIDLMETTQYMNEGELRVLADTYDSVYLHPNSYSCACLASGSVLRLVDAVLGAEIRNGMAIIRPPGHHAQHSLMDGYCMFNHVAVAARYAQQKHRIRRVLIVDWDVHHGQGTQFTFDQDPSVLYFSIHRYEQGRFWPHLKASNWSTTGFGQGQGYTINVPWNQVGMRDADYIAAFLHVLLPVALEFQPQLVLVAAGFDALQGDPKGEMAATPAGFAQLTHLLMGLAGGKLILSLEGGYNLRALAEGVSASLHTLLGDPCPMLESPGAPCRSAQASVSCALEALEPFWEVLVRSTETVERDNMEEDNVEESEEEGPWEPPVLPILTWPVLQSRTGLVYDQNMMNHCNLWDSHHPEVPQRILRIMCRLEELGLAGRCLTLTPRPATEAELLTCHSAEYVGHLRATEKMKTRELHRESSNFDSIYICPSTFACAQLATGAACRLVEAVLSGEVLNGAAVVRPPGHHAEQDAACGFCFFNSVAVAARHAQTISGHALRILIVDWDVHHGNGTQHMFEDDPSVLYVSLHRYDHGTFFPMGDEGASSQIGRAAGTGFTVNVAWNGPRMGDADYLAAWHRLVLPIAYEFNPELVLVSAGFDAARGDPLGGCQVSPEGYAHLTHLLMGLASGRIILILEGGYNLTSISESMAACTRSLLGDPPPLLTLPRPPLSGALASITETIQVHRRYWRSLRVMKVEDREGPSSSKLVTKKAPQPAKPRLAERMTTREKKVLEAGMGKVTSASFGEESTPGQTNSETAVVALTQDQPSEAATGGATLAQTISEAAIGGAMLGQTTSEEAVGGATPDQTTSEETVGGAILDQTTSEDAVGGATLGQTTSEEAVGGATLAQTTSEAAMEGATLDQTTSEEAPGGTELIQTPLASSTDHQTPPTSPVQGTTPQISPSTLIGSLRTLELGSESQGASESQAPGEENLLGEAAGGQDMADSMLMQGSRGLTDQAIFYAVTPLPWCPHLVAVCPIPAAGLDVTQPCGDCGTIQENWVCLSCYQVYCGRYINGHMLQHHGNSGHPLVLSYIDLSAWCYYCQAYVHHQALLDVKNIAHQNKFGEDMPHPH
Nature of the data set: Inhibition of full length human N-terminal GST-tagged HDAC6 using fluorogenic acetylated peptide as substrate incubated for 30 mins by fluorescence plate reader assay.

Data set [3] has as its system THLE-2. Kind of data set: Cytotoxicity against human THLE-2 cells assessed as decrease in cell viability measured after 72 hrs by Vialight-plus cell proliferation assay. In kind it is cell-based. The following applies: thle-2, 72 h. In short, it runs like this: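 Human THLE-2 cells exposed to compound for 72 h. Cytotoxicity reported as LC50 and pLC50, averaged from at least two independent experiments on different days.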

Data set [4] concerns the target Histone deacetylase 1 (Homo sapiens, UniProt Q13547). Kind of data set: Inhibition of full length human C-terminal His-tagged/C-terminal Flag-tagged HDAC1 using fluorogenic acetylated peptide as substrate incubated for 30 mins by fluorescence plate reader assay.
For data set [5], the target named is DNA (cytosine-5)-methyltransferase 1 (Homo sapiens, UniProt P26358). Nature of the data set: Inhibition of human DNMT1 enzyme using polydeoxy-inosine polydeoxy-cytosine DNA as substrate incubated for 15 mins in presence of SAM by TR-FRET assay.
Chain of DNA (cytosine-5)-methyltransferase 1 (P26358 whole entry): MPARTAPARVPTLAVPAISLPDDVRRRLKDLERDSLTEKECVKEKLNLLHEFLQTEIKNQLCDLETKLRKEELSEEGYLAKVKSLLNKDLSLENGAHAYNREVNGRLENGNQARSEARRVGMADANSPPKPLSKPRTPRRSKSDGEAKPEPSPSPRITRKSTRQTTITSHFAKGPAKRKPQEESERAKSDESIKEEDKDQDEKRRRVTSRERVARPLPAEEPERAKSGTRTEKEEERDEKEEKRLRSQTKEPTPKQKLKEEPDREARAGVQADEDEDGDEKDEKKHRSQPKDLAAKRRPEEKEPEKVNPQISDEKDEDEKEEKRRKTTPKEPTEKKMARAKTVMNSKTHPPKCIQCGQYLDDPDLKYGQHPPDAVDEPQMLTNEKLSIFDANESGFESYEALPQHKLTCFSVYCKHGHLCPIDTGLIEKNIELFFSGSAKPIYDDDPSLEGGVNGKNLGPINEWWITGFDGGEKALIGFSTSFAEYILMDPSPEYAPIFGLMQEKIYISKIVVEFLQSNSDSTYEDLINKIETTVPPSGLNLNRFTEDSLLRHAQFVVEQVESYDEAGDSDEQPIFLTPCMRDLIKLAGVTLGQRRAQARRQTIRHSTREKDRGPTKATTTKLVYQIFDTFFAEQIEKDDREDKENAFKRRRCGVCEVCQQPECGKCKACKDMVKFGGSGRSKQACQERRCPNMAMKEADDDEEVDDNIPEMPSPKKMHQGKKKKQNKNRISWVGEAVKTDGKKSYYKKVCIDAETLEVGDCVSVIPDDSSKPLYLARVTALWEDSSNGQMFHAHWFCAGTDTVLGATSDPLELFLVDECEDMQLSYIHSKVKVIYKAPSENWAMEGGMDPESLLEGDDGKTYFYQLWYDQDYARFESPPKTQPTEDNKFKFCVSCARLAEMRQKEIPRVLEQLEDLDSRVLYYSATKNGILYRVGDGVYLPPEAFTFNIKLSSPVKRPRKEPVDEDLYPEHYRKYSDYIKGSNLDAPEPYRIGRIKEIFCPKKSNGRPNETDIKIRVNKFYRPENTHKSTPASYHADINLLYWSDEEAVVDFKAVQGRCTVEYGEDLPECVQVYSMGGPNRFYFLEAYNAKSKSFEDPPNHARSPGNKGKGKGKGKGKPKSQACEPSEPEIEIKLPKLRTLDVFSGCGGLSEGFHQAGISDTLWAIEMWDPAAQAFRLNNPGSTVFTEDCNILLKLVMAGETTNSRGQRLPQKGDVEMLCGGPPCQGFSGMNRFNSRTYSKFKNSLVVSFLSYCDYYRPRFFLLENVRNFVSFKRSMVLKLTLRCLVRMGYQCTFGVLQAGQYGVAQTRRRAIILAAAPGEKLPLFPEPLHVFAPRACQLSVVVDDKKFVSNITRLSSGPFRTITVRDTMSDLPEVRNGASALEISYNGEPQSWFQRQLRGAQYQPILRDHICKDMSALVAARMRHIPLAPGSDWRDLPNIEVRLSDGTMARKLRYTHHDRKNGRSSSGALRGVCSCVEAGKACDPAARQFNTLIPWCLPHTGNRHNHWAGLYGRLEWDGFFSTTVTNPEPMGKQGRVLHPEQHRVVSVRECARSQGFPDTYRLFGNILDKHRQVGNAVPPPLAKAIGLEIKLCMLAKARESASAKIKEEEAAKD
Data set [6] in a line: Permeability of the compound in PBS/EtOH buffer (70:30) incubated for 18 hrs by UV plate reader based PAMPA assay. The following applies: read-out: permeability. It is filed as ADME. (PAMPA measures passive passage across an artificial lipid membrane.)
The subject of data set [7] is MM1.S. Nature of the data set: Antiproliferative activity against human MM1.S cells assessed as inhibition of cell proliferation measured up to 72 hrs by CellTiter96 Aqueous one reagent based assay. It is filed as functional.
Setting [8] is: time hrs <=72, read-out: pGI50 (converted).

Chain of Histone deacetylase 1 (Q13547 whole entry): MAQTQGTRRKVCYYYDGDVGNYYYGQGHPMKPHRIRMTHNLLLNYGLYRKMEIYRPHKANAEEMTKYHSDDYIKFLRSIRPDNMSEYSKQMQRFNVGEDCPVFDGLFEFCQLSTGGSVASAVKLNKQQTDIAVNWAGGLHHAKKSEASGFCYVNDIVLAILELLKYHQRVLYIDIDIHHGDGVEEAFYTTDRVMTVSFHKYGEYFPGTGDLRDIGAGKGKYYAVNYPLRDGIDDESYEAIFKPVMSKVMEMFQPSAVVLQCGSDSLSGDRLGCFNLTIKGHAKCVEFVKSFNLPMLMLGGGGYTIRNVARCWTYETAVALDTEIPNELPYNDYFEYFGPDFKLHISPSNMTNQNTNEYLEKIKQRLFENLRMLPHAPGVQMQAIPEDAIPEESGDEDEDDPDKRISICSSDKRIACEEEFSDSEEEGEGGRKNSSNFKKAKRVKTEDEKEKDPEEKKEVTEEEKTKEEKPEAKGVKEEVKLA

Regarding `COc1cc2c(NCC3CCN(c4ccc(C(=O)NO)cc4)CC3)cc(-c3ccc(C)o3)nc2cc1OCCCN1CCCC1`, the IC50 (usually the concentration needed to halve the response being measured) in data set [1] came out at 269 nM; in data set [2], 67 nM; in data set [4], 78 nM; in data set [5], 417 nM. Further, in data set [3], the LC50 (commonly the concentration lethal to half of the exposed cells or organisms) was found to be 9700 nM. Further, the pLC50 in data set [3] worked out at 5.01. For the same compound, the Papp at 18 h in data set [6] was 0.05 ×10⁻⁶ cm/s. The GI50 in data set [7] (time hrs <=72, read-out: GI50) is 3760 nM; in data set [7] (setting [8]) it was 3720 nM.
Take `COc1cc2nc(-c3ccc(C)s3)cc(NCC3CCN(c4ncc(C(=O)NO)cn4)CC3)c2cc1OC`: the IC50 is over 10000 nM in data set [1], 1260 nM in data set [2], 17 nM in data set [4] and over 10000 nM in data set [5].
For `COc1cc2nc(-c3ccc(C)o3)cc(NCc3ccc(C(=O)NO)cn3)c2cc1OC`, the IC50 in data set [1] was over 10000 nM; in data set [2] it was 204 nM; in data set [4], 87 nM; in data set [5], over 10000 nM.
In the case of `COc1cc2nc(-c3ccc(C)o3)cc(NCC3CCN(c4ccc(C(=O)NO)cn4)CC3)c2cc1OC`, the half-maximal inhibitory concentration (IC50) was over 10000 nM in data set [1], 465 nM in data set [2], 144 nM in data set [4] and 8410 nM in data set [5].
`COc1cc2c(NCC3CCN(C4CCC(C(=O)NO)CC4)CC3)cc(-c3ccc(C)o3)nc2cc1OCCCN1CCCC1` (configuration not stated): the concentration for half-maximal inhibition (IC50) in data set [1] was 38 nM; in data set [2] it was over 20000 nM; in data set [4] it was over 20000 nM; in data set [5] it was 566 nM.
With `COc1cc2c(NCC3CCC(c4ccc(C(=O)NO)cc4)CC3)cc(-c3ccc(C)o3)nc2cc1OCCCN1CCCC1` (configuration not stated), the concentration for half-maximal inhibition (IC50) in data set [1] is 3100 nM; in data set [2], 122 nM; in data set [4] it was 34 nM; in data set [5], 2760 nM.
For `COc1cc2c(NCc3ccc([C@H]4CC[C@H](C(=O)NO)CC4)cc3)cc(-c3ccc(C)o3)nc2cc1OCCCN1CCCC1`, the IC50 amounted to 1650 nM in data set [1], 9620 nM in data set [2], 3320 nM in data set [4] and 2270 nM in data set [5].
In the case of `COc1cc2nc(C)cc(NCC3CCN(c4ncc(C(=O)NO)cn4)CC3)c2cc1OC`, the concentration for half-maximal inhibition (IC50) in data set [1] was 7.2 nM; in data set [2] it was 253 nM; in data set [4], 3 nM; in data set [5] it was over 10000 nM.
For `COc1cc2nc(-c3ccc(C)o3)cc(N[C@H]3CC[C@H](C(=O)NO)CC3)c2cc1OC`, the IC50 was over 10000 nM in data set [1], over 20000 nM in data set [2], over 4000 nM in data set [4] and 4180 nM in data set [5].
With `COc1cc2nc(-c3ccccc3)cc(NCC3CCN(c4ncc(C(=O)NO)cn4)CC3)c2cc1OC`, the IC50 in data set [1] was over 10000 nM; in data set [2], 230 nM; in data set [4], 3 nM; in data set [5], over 10000 nM.
On to `COc1cc2nc(-c3ccc(C)o3)cc(N[C@H]3CC[C@@H](C(=O)NO)CC3)c2cc1OC`, for which the 50% inhibitory concentration (IC50) was over 10000 nM in data set [1], 2890 nM in data set [2], 396 nM in data set [4] and 2660 nM in data set [5].
On to `COc1cc2c(NCC3CCN(Cc4ccc(C(=O)NO)cc4)CC3)cc(-c3ccc(C)o3)nc2cc1OCCCN1CCCC1`, for which the 50% inhibitory concentration (IC50) came out at 46 nM in data set [1], 53 nM in data set [2], 524 nM in data set [4] and 167 nM in data set [5]. Also, the median lethal concentration (LC50) in data set [3] worked out at 3890 nM. Also, in data set [3], the pLC50 came to 5.41. Further, the GI50 in data set [7] (time hrs <=72, read-out: GI50) is 3570 nM; in data set [7] (setting [8]) it was 3550 nM.
On to `COc1cc2c(NCc3ccc([C@H]4CC[C@@H](C(=O)NO)CC4)cc3)cc(-c3ccc(C)o3)nc2cc1OCCCN1CCCC1`, for which the half-inhibitory concentration (IC50) was 1920 nM in data set [1], 351 nM in data set [2], 115 nM in data set [4] and 1430 nM in data set [5].
In the case of `COc1cc2nc(N3CCCCC3)cc(NCC3CCN(c4ncc(C(=O)NO)cn4)CC3)c2cc1OC`, the IC50 in data set [1] was over 10000 nM; in data set [2], 234 nM; in data set [4], 3 nM; in data set [5], over 10000 nM.
On to `O=C(CCCCCCC(=O)Nc1ccccc1)NO` [VORINOSTAT], for which the concentration for half-maximal inhibition (IC50) in data set [1] and in data set [5] was over 10000 nM each time.
Take `COc1cc2c(NCC3CCN(c4ncc(C(=O)NO)cn4)CC3)cc(C)nc2cc1OCCCN1CCCC1`: the 50% inhibitory concentration (IC50) in data set [1] came out at 4 nM; in data set [2] it was 350 nM; in data set [4], 7 nM; in data set [5], 555 nM. Besides, the median lethal concentration (LC50) in data set [3] is on record as over 100000 nM. The pLC50 in data set [3] is listed as under 4. The GI50 is over 10000 nM in data set [7] (time hrs <=72, read-out: GI50) and over 10000 nM in data set [7] (setting [8]).
`Cc1[nH]c2ccccc2c1CCNCc1ccc(/C=C/C(=O)NO)cc1` [PANOBINOSTAT]: the LC50 in data set [3] was 22 nM. Further, the pLC50 in data set [3] is 7.66. Besides, the Papp at 18 h in data set [6] came to 1.42 ×10⁻⁶ cm/s. The GI50 in data set [7] (time hrs <=72, read-out: GI50) was 8.9 nM; in data set [7] (setting [8]) it was 8.91 nM.
As to `COc1cc2c(NC3CCN(Cc4ccc(C(=O)NO)cc4)CC3)cc(-c3ccc(C)o3)nc2cc1OCCCN1CCCC1`, the IC50 came to 47 nM in data set [1], 39 nM in data set [2], 147 nM in data set [4] and 318 nM in data set [5]. Also, in data set [3], the 50% lethal concentration (LC50) was found to be 22050 nM. Moreover, in data set [3], the pLC50 amounted to 4.66. For the same compound, the GI50 in data set [7] (time hrs <=72, read-out: GI50) is 4210 nM; in data set [7] (setting [8]) it was 4170 nM.
In the case of `COc1cc2nc(-c3cc(C)oc3C)cc(NCC3CCN(c4ncc(C(=O)NO)cn4)CC3)c2cc1OC`, the 50% inhibitory concentration (IC50) in data set [1] was over 10000 nM; in data set [2], 126 nM; in data set [4], 5 nM; in data set [5] it was over 10000 nM.
